Holding throughout (assay type): functional
Assay [1] deals with Onchocerca gutturosa. In words: Mean motility score for treated Onchocerca gutturosa involving LLCMK2 feeder cells at a concentration of 4.88*10e-8M at 2 h. An outline of the steps: (§1)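 Single male O. gutturosa worms (obtained following abattoir slaughter) per well in Eagle's MEM with 10% heat-inactivated fetal calf serum, penicillin, streptomycin, amphotericin B and bicarbonate, over LLCMK2 feeder cells, 5% CO2 in air. Drug dissolved in DMSO; controls received matched DMSO ≤0.016%. Motility scored 0 (immotile) to 10 (maximum control activity) every 30 min to 4.5 h, then days 1, 2, 3, 4, 7.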

Assay [2] deals with Onchocerca gutturosa. In words: Mean motility score for treated Onchocerca gutturosa involving LLCMK2 feeder cells at a concentration of 1.95*10e-8 M at 168 h. An outline of the steps:
(§2)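 One male O. gutturosa per well over LLCMK2 feeder cells in MEM with 10% heat-inactivated FCS, antibiotics and bicarbonate, 5% CO2; compound introduced in DMSO (≤0.016%, equal DMSO in controls). Motility scored 0 (immotile) to 10 (maximal control activity) every 30 min to 4.5 h, then at 1, 2, 3, 4 and 7 days.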

Assay [3] deals with Onchocerca gutturosa. In words: Mean motility score for treated Onchocerca gutturosa involving LLCMK2 feeder cells at a concentration of 1.95*10e-8 M at 1 h. The procedure, abridged: as §2
The test system of assay [4] is Onchocerca gutturosa. In words: Mean motility score for treated Onchocerca gutturosa involving LLCMK2 feeder cells at a concentration of 3.1*10e-6 M at 4 h. An outline of the steps: as §1
Assay [5] concerns Onchocerca gutturosa. In words: Mean motility score for treated Onchocerca gutturosa involving LLCMK2 feeder cells at a concentration of 3.05*10e-8 M at 2 h. To be noted: in the assay text read “3.05*10e-9 M” for “3.05*10e-8 M”. An outline of the steps:
as §2

In assay [6] the test system is Onchocerca gutturosa. In words: Mean motility score for treated Onchocerca gutturosa involving LLCMK2 feeder cells at a concentration of 4.88*10e-8M at 3.5 h. An outline of the steps: as §1
The test system of assay [7] is Onchocerca gutturosa. In words: Colorimetric quantification of male Onchocerca gutturosa viability, expressed as % inhibition of formazan formation at 1.95*10e-7 M conc. by using tetrazolium Dye MTT assay. The procedure, abridged: (§3)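 Single intact male O. gutturosa, cultured with LLCMK2 feeder cells in MEM + 10% heat-inactivated FCS (5% CO2), drug added from DMSO (≤0.016% DMSO in controls). MTT read after 168 h: worm in 0.5 mg/mL MTT, 30 min at 36.5 °C, formazan solubilized in DMSO 1 h at room temperature, absorbance 490 nm vs DMSO blank.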
For orientation: Tetrazolium assays rely on reduction of a dye to a coloured formazan, in cell work by metabolically active cells.

Assay [8] deals with Onchocerca gutturosa. In words: Mean motility score for treated Onchocerca gutturosa involving LLCMK2 feeder cells at a concentration of 1.95*10e-8 M at 0.5 h. The procedure, abridged:
as §2

Assay [9] relates to Onchocerca gutturosa. In words: Mean motility score for treated Onchocerca gutturosa involving LLCMK2 feeder cells at a concentration of 3.05*10e-8 M at 0.5 h. An outline of the steps: as §2
In assay [10] the test system is Onchocerca gutturosa. In words: Mean motility score for treated Onchocerca gutturosa involving LLCMK2 feeder cells at a concentration of 1.95*10e-8 M at 3 h. As to conditions: in the assay text read “1.95*10e-7 M” for “1.95*10e-8 M”. An outline of the steps:
as §2

Assay [11] has as its system Onchocerca gutturosa. In words: Colorimetric quantification of male Onchocerca gutturosa viability, expressed as % inhibition of formazan formation at 3.05*10e-9 M conc. by using tetrazolium Dye MTT assay. An outline of the steps:
as §3

The test system of assay [12] is Onchocerca gutturosa. In words: Mean motility score for treated Onchocerca gutturosa involving LLCMK2 feeder cells at a concentration of 3.1*10e-6 M at 1 h. An outline of the steps: as §1
For assay [13], the system named is Onchocerca gutturosa. In words: Mean motility score for treated Onchocerca gutturosa involving LLCMK2 feeder cells at a concentration of 3.1*10e-6 M at 2 h. The procedure, abridged: as §1
Assay [14] concerns Onchocerca gutturosa. In words: Mean motility score for treated Onchocerca gutturosa involving LLCMK2 feeder cells at a concentration of 1.95*10e-8 M at 24 h. The procedure, abridged: as §2
Assay [15] has as its system Onchocerca gutturosa. In words: Mean motility score for treated Onchocerca gutturosa involving LLCMK2 feeder cells at a concentration of 4.88*10e-8M at 48 h. The procedure, abridged:
as §1

For assay [16], the system named is Onchocerca gutturosa. In words: Mean motility score for treated Onchocerca gutturosa involving LLCMK2 feeder cells at a concentration of 1.95*10e-8 M at 2.5 h. The procedure, abridged:
as §2

The subject of assay [17] is Onchocerca gutturosa. In words: Mean motility score for treated Onchocerca gutturosa involving LLCMK2 feeder cells at a concentration of 4.88*10e-8M at 4 h. An outline of the steps: as §1
In assay [18] the test system is Onchocerca gutturosa. In words: Mean motility score for treated Onchocerca gutturosa involving LLCMK2 feeder cells at a concentration of 3.1*10e-6 M at 72 h. An outline of the steps:
as §1

The subject of assay [19] is Onchocerca gutturosa. In words: Mean motility score for treated Onchocerca gutturosa involving LLCMK2 feeder cells at a concentration of 5*10e-5 M at 168 h. An outline of the steps: as §1
Assay [20] concerns Onchocerca gutturosa. In words: Mean motility score for treated Onchocerca gutturosa involving LLCMK2 feeder cells at a concentration of 1.95*10e-8 M at 48 h. The procedure, abridged:
as §2

In assay [21] the test system is Onchocerca gutturosa. In words: Mean motility score for treated Onchocerca gutturosa involving LLCMK2 feeder cells at a concentration of 1.95*10e-8 M at 4 h. The procedure, abridged:
as §2

Assay [22] has as its system Onchocerca gutturosa. In words: Mean motility score for treated Onchocerca gutturosa involving LLCMK2 feeder cells at a concentration of 3.1*10e-6 M at 0.5 h. An outline of the steps: as §1
In assay [23] the test system is Onchocerca gutturosa. In words: Mean motility score for treated Onchocerca gutturosa involving LLCMK2 feeder cells at a concentration of 4.88*10e-8M at 96 h. An outline of the steps:
as §1

The subject of assay [24] is Onchocerca gutturosa. In words: Mean motility score for treated Onchocerca gutturosa involving LLCMK2 feeder cells at a concentration of 3.1*10e-6 M at 3.5 h. The procedure, abridged:
as §1

Assay [25] deals with Onchocerca gutturosa. In words: Mean motility score for treated Onchocerca gutturosa involving LLCMK2 feeder cells at a concentration of 3.05*10e-8 M at 2.5 h. To be noted: in the assay text read “3.05*10e-9 M” for “3.05*10e-8 M”. The procedure, abridged: as §2
The test system of assay [26] is Onchocerca gutturosa. In words: Mean motility score for treated Onchocerca gutturosa involving LLCMK2 feeder cells at a concentration of 5*10e-5 M at 168 h(O = IMMOTILE). An outline of the steps:
as §1

Assay [27] deals with Onchocerca gutturosa. In words: Mean motility score for treated Onchocerca gutturosa involving LLCMK2 feeder cells at a concentration of 3.05*10e-9 M at 2.5 h. The procedure, abridged:
as §1

Assay [28] concerns Onchocerca gutturosa. In words: Mean motility score for treated Onchocerca gutturosa involving LLCMK2 feeder cells at a concentration of 1.94*10e-7M at 1.5 h. The procedure, abridged: as §2
In assay [29] the test system is Onchocerca gutturosa. In words: Mean motility score for treated Onchocerca gutturosa involving LLCMK2 feeder cells at a concentration of 1.94*10e-7M at 96 h. An outline of the steps:
as §2

The subject of assay [30] is Onchocerca gutturosa. In words: Mean motility score for treated Onchocerca gutturosa involving LLCMK2 feeder cells at a concentration of 1.94*10e-7M at 0.5 h. The procedure, abridged:
as §2

Assay [31] deals with Onchocerca gutturosa. In words: Mean motility score for treated Onchocerca gutturosa involving LLCMK2 feeder cells at a concentration of 1.21*10e-8M at 24 h. The procedure, abridged: as §2
Assay [32] has as its system Onchocerca gutturosa. In words: Mean motility score for treated Onchocerca gutturosa involving LLCMK2 feeder cells at a concentration of 1.94*10e-7M at 1 h. An outline of the steps:
as §2

The test system of assay [33] is Onchocerca gutturosa. In words: Mean motility score for treated Onchocerca gutturosa involving LLCMK2 feeder cells at a concentration of 1.21*10e-8M at 48 h. The procedure, abridged:
as §2

The next assay concerns Brugia pahangi. In words: anti-filarial Activity was measured against Brugia pahangi in jirds at 50 mg/kg/day(5 days) dose. An outline of the steps:
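Jirds with established B. pahangi or A. viteae infections were given drug once daily for 5 days by subcutaneous injection, at the maximum tolerated dose and, where supply allowed, graded lower doses. Tolerance was first checked in noninfected jirds with a single 200 mg/kg oral or subcutaneous dose, watching 72 h for excessive weight loss or death. Macrofilarial suppression was the read-out.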

The Inhibition is the share of the control response that was lost under treatment. A low value points to little suppression. Turning to `C/C(=N\NC(=S)N1CCCCCC1)c1ccccn1`, the Motility turned out to be 8.8 in the assay with Onchocerca gutturosa [1]; 0 with Onchocerca gutturosa [2]; 9.5 in the assay with Onchocerca gutturosa [3]; 9 in the assay on Onchocerca gutturosa [4]; 9.8 with Onchocerca gutturosa [5]; 8.5 in the assay on Onchocerca gutturosa [6]. For the same compound, the Motility in the assay on Onchocerca gutturosa [8] is listed as 8.8; in the assay with Onchocerca gutturosa [9], 9.8; with Onchocerca gutturosa [10], 10; in the assay with Onchocerca gutturosa [12], 9.8; in the assay on Onchocerca gutturosa [13] it was 9.8; in the assay on Onchocerca gutturosa [14] it was 8. The Motility in the assay with Onchocerca gutturosa [15] was 4; in the assay with Onchocerca gutturosa [16], 9.3; with Onchocerca gutturosa [17] it was 8.8; with Onchocerca gutturosa [18] it was 0; with Onchocerca gutturosa [19], 0; in the assay with Onchocerca gutturosa [20], 2.5. Further, the Motility stood at 10 in the assay with Onchocerca gutturosa [21]; 9.5 with Onchocerca gutturosa [22]; 1.5 in the assay on Onchocerca gutturosa [23]; 9 with Onchocerca gutturosa [24]; 8.3 with Onchocerca gutturosa [25]. Moreover, the Inhibition in the assay on Onchocerca gutturosa [7] came to 70.4%; in the assay on Onchocerca gutturosa [11] it was 19.5%.

Turning to `C/C(=N\NC(S)=Nc1ccccc1N)c1ccccn1`, the Motility in the assay on Onchocerca gutturosa [26] was determined as 0; in the assay on Onchocerca gutturosa [27], 7.5; in the assay on Onchocerca gutturosa [28] it was 8; in the assay with Onchocerca gutturosa [29] it was 1.8; with Onchocerca gutturosa [30] it was 9.8; with Onchocerca gutturosa [31] it was 9. The figures for the Motility in the assay on Onchocerca gutturosa [32] and with Onchocerca gutturosa [33] were 9.8 and 7.3, respectively. For the same compound, the Suppression in the assay with Brugia pahangi is 100%.
